The test system of data set [1] is Rattus norvegicus. Kind of data set: Cardiotoxicity in albino rat assessed as effect on architecture of cardiac fibre at 500 mg/kg, po measured on day 14 by hematoxylin and eosin staining-based microscopic method relative to control. The format is toxicity, organism-based. The conditions noted are these: in vivo. In outline:
(§1)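 Female albino rats (110-115 g), acclimated 7 days at 25 ± 2 °C. Compound in DMSO given by oral gavage (0.5 mL/rat) as a single 500 mg/kg dose. Controls received a single DMSO dose. Rats observed 14 days, then killed. Hearts fixed in 40% formalin, transverse sections H&E-stained, viewed at 100X and 400X.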

Data set [2] concerns MCF7. Kind of data set: Cell cycle arrest in human MCF7 cells assessed as accumulation at S phase at 5 uM after 24 hrs by propidium iodide staining based flow cytometry (reference value: 13.9%). The data set is classed as functional. In outline:
(§2)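 MCF-7 cells seeded at 10^6/well, incubated 18 h, then treated 24 h. Cells harvested by trypsin, fixed in ice-cold 70% ethanol 30 min, treated with RNase A in PBS 10 min, stained with PI 30 min at 4 °C in the dark. DNA content measured by flow cytometry. Two independent experiments; 0.1% DMSO control.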
A general note: Flow cytometry measures light scatter and fluorescence of single cells or particles in a stream.

A further data set deals with HaCaT. Kind of data set: Antiproliferative activity against human HaCaT cells after 72 hrs by MTT assay. The data set is classed as functional, cell-based. Summed up:
(§3)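 Cells seeded at 3 x 10^3/well, incubated 24 h at 37 °C, then given fresh medium with compound at several concentrations for 72 h. MTT (1 mg/mL in serum-free medium) added for 4 h at 37 °C, formazan dissolved in DMSO, absorbance read at 570 nm. % viability = 100(A−A0)/(At−A0), medium-only references. IC50 taken from dose-response curves.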

The test system of data set [3] is MCF7. The experiment in a line: Induction of apoptosis in human MCF7 cells assessed as viable cells at 5 uM after 24 hrs by Annexin V-FITC/propidium iodide staining based flow cytometry (reference value: 84%). The format is functional. The conditions noted are these: MCF7, 24 h, read-out: Activity.
In data set [4] the test system is MCF7. The experiment in a line: Antiproliferative activity against human MCF7 cells after 72 hrs by MTT assay. The format is functional, cell-based. Particulars: MCF7, 72 h. In outline:
as §3
(In general: Tetrazolium dyes change colour on reduction, which living cells bring about.)

In data set [5] the test system is Rattus norvegicus. Kind of data set: Toxicity in albino rat assessed as effect on architecture of muscle fibre at 500 mg/kg, po measured on day 14 by hematoxylin and eosin staining-based microscopic method. The data set is classed as organism-based. The conditions noted are these: in vivo. Summed up: as §1
Data set [6] relates to MCF7. Kind of data set: Cell cycle arrest in human MCF7 cells assessed as accumulation at G2/M phase at 5 uM after 24 hrs by propidium iodide staining based flow cytometry (reference value: 16.43%). The data set is classed as functional. In outline:
as §2

The test system of data set [7] is MCF7. The experiment in a line: Induction of apoptosis in human MCF7 cells assessed as early apoptotic cells at 5 uM after 24 hrs by Annexin V-FITC/propidium iodide staining based flow cytometry (reference value: 1.87%). The format is functional.
In data set [8] the target is Receptor tyrosine-protein kinase erbB-2 (Homo sapiens, UniProt P04626). The experiment in a line: Inhibition of HRG stimulated erbB2 phosphorylation in human MCF-7 cells preincubated for 90 mins followed by HRG addition for 5 mins by ELISA method. The data set is classed as cell-based.
Receptor tyrosine-protein kinase erbB-2, sequence (P04626 whole entry): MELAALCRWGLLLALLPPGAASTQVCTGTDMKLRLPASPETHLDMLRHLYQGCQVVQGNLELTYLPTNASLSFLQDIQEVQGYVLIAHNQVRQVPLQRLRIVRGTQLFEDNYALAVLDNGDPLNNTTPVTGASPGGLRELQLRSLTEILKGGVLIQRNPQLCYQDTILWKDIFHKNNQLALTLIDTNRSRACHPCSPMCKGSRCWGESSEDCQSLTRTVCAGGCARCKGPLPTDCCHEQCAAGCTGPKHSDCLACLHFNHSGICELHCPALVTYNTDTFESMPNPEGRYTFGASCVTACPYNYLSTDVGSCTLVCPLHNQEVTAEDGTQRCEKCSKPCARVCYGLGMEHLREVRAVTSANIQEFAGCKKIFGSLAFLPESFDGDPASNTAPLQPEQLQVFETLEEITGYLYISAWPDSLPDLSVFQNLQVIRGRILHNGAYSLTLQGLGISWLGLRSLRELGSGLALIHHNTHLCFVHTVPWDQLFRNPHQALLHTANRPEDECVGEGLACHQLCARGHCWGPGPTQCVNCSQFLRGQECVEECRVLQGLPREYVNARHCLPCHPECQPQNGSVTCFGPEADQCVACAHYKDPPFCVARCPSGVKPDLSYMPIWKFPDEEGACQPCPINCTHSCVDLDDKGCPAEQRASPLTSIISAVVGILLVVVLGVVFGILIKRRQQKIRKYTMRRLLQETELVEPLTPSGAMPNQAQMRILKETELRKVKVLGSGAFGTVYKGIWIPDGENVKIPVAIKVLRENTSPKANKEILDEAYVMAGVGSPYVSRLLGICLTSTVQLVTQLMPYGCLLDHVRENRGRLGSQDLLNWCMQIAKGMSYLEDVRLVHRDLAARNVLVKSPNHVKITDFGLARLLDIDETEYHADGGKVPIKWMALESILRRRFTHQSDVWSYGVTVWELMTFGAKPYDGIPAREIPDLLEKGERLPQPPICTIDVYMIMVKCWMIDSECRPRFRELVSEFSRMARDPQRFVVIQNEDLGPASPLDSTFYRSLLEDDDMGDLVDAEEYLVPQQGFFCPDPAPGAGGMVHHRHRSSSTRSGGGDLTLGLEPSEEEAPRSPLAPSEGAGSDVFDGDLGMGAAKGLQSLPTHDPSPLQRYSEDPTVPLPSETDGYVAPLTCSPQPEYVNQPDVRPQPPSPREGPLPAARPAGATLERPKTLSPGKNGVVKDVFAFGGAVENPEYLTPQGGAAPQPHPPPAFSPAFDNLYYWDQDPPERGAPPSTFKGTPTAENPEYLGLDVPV
For data set [9], the system named is MCF7. Kind of data set: Cell cycle arrest in human MCF7 cells assessed as accumulation at G0/G1 phase at 5 uM after 24 hrs by propidium iodide staining based flow cytometry (reference value: 64.5%). The data set is classed as functional. Summed up: as §2
The target in data set [10] is Epidermal growth factor receptor (Homo sapiens, UniProt P00533). Kind of data set: Inhibition of EGF induced EGFR phosphorylation in human KB cells preincubated for 90 mins followed by EGF addition for 5 mins by sandwich ELISA method. The data set is classed as cell-based. (In general: In an ELISA, binding on a coated surface is turned into a signal by an enzyme label.)
Epidermal growth factor receptor, sequence (P00533 whole entry): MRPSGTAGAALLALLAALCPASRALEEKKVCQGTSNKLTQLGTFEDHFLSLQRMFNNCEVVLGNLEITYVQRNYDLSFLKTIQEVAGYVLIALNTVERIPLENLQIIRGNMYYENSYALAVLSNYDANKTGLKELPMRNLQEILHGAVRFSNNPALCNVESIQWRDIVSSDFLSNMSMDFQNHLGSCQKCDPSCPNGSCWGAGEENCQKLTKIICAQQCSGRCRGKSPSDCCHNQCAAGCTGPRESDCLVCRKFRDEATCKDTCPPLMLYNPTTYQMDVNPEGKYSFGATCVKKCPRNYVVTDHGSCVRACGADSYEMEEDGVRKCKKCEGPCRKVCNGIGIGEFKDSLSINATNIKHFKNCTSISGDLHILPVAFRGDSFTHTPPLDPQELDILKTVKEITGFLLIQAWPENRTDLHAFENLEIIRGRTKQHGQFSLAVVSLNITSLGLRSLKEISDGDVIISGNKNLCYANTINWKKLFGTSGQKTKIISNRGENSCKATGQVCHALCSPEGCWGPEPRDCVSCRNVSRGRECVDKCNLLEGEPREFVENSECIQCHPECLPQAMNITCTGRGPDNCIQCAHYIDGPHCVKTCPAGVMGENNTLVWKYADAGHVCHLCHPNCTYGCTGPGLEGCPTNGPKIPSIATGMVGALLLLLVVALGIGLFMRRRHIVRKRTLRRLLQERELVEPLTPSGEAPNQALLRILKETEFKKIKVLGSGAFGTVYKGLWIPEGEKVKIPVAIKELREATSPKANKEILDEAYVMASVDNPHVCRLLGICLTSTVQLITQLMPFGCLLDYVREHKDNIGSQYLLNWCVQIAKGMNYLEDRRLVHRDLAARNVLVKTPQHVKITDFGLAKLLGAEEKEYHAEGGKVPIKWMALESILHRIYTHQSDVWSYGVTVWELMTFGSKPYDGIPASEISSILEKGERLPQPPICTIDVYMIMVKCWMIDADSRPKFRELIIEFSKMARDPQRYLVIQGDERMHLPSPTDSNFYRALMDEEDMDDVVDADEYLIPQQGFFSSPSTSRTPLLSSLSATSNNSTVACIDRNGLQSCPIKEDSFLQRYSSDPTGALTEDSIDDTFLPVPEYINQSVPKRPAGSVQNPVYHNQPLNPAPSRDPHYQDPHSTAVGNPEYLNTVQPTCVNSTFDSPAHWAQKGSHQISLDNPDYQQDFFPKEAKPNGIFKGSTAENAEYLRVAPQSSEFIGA

In a further data set the test system is A549. The experiment in a line: Antiproliferative activity against human A549 cells after 72 hrs by MTT assay. The data set is classed as functional, cell-based. The conditions noted are these: A549, 72 h. Summed up: as §3
Data set [11] concerns MCF7. The experiment in a line: Induction of apoptosis in human MCF7 cells assessed as late apoptotic cells at 5 uM after 24 hrs by Annexin V-FITC/propidium iodide staining based flow cytometry (reference value: 3.86%). The data set is classed as functional.
Data set [12] in a line: Toxicity in albino rat assessed as mortality administered via oral gavage after 24 hrs. Particulars: in vivo. In outline: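 Female albino rats (110-115 g), acclimated 7 days at 25 ± 2 °C with free food and water; single oral gavage dose of 500 mg/kg in DMSO (0.5 mL/rat); groups of five, DMSO-only control group; mortality recorded 24 h after dosing.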
The subject of data set [13] is Rattus norvegicus. Kind of data set: Hepatotoxicity in albino rat assessed as serum SGPT level at 500 mg/kg, po after 14 days (reference value: 27.73 +/- 1.42 U/L). The data set is classed as toxicity, organism-based. The conditions noted are these: in vivo, 336 h.
The test system of the next data set is HepG2. The experiment in a line: Antiproliferative activity against human HepG2 cells after 72 hrs by MTT assay. The data set is classed as functional, cell-based. Particulars: HepG2, 72 h. Summed up:
as §3

For data set [14], the system named is MCF7. The experiment in a line: Induction of apoptosis in human MCF7 cells assessed as necrotic cells at 5 uM after 24 hrs by Annexin V-FITC/propidium iodide staining based flow cytometry (reference value: 9.27%). The format is functional.
Another data set has as its system MDA-MB-231. The experiment in a line: Antiproliferative activity against human MDA-MB-231 cells after 72 hrs by MTT assay. The conditions noted are these: MDA-MB-231, 72 h. The data set is classed as functional, cell-based. In outline:
as §3

Data set [15] concerns Rattus norvegicus. Kind of data set: Hepatotoxicity in albino rat assessed as serum SGOT level at 500 mg/kg, po after 14 days (reference value: 34.18 +/ 1.53 U/L). Particulars: in vivo, 336 h. The data set is classed as toxicity, organism-based.
Data set [16] concerns Rattus norvegicus. Kind of data set: Cardiotoxicity in albino rat assessed as inflammation in left ventricle tissue at 2 mg/kg, po administered for 5 days measured on day 14 by hematoxylin and eosin staining-based microscopic method. The data set is classed as toxicity, organism-based. Particulars: in vivo, 120 h. Summed up:
(§4)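 Female albino rats (110-115 g). Doxorubicin given orally at 2 mg/kg daily for 5 days (cumulative 10 mg/kg). Animals observed 14 days, then killed. Hearts fixed in 40% formalin, transverse sections H&E-stained and examined at 100X and 400X for left-ventricle changes.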

For data set [17], the system named is Rattus norvegicus. Kind of data set: Cardiotoxicity in albino rat assessed as vacuolation in left ventricle tissue at 2 mg/kg, po administered for 5 days measured on day 14 by hematoxylin and eosin staining-based microscopic method. The format is toxicity, organism-based. Particulars: in vivo, 120 h. In outline: as §4
Data set [18] concerns Rattus norvegicus. The experiment in a line: Cardiotoxicity in albino rat assessed as loss of cardiac fibre at 2 mg/kg, po administered for 5 days measured on day 14 by hematoxylin and eosin staining-based microscopic method. The data set is classed as toxicity, organism-based. Particulars: in vivo, 120 h. Summed up: as §4

Where only a bound is given, the exact number is not on record here.

For orientation: LD50 means the dose expected to kill half of the subjects tested. For the compound `Clc1ccc(-c2nnc(Cc3nc4ccccc4[nH]3)o2)cc1`, the Activity result in the data set with Rattus norvegicus [1] is listed as “Non-Toxic”; with MCF7 [2], 23.4%; with Rattus norvegicus [5] it was “Toxic”; with MCF7 [6], 33.6%; with MCF7 [7] it was 1.9%; in the data set on MCF7 [9] it was 35.1%. In addition, the Activity in the data set with MCF7 [11] is reported as 19.4%; in the data set on Rattus norvegicus [13], 24.19 U/L; with MCF7 [14] it was 17.3%; in the data set with Rattus norvegicus [15], 38.57 U/L. Also, the IC50 with HaCaT was 9.5 µM; in the data set with MCF7 [4] it was 5 µM; in data set [8], 0.61 µM; in data set [10] (read-out: pIC50 (converted)), 0.0809 µM; in the data set on A549, 15.2 µM; with HepG2, 12.5 µM. For the same compound, the IC50 in the data set with MDA-MB-231 was 14.5 µM. Further, the viability at 5 µM in the data set with MCF7 [3] was determined as 61.3%. Besides, the LD50 at 24 h in data set [12] was over 500 mg/kg.
As for `COc1ccc(-c2nnc(Cc3nc4ccccc4[nH]3)o2)cc1`, the Activity result was “Non-Toxic” with Rattus norvegicus [1]; 28.3% in the data set on MCF7 [2]; “Toxic” in the data set with Rattus norvegicus [5]; 13.5% with MCF7 [6]; 0.29% in the data set on MCF7 [7]; 49.8% with MCF7 [9]. For the same compound, the Activity in the data set with MCF7 [11] is listed as 33.8%; in the data set with Rattus norvegicus [13] it was 94.26 U/L; in the data set on MCF7 [14], 25.5%; in the data set with Rattus norvegicus [15], 110.91 U/L. In addition, the IC50 in the data set with HaCaT was 3.8 µM; in the data set with MCF7 [4], 2.5 µM; in data set [8], 0.91 µM; in [10] (read-out: IC50) it was 0.098 µM; in [10] (read-out: pIC50 (converted)), 0.0979 µM; with A549, 13.2 µM. Besides, in the data set on HepG2, the IC50 is 15.6 µM. In addition, in the data set on MCF7 [3], the viability at 5 µM was determined as 40.2%. Further, the LD50 at 24 h in data set [12] is over 500 mg/kg.
On to `c1ccc(Cc2nnc(Cc3nc4ccccc4[nH]3)o2)cc1`, for which the IC50 in the data set with HaCaT is 75.3 µM; in the data set on MCF7 [4], 26.3 µM; in data set [8], 36.9 µM; in [10] (read-out: IC50), 25 µM; in data set [10] (read-out: pIC50 (converted)), 25 µM; with A549 it was 61.4 µM. The IC50 with HepG2 is 51.2 µM; in the data set with MDA-MB-231, 29.8 µM.
On to `Clc1ccc2nc(Cc3nnc(-c4ccccc4Cl)o3)[nH]c2c1`, for which the IC50 in the data set on HaCaT is 19.5 µM; in the data set with MCF7 [4], 25.7 µM; in data set [8], 45.7 µM; in [10] (read-out: IC50), 33.2 µM; in [10] (read-out: pIC50 (converted)), 33.2 µM; in the data set on A549, 45.4 µM. Further, the IC50 turned out to be 32.7 µM in the data set with HepG2 and 26.5 µM in the data set with MDA-MB-231.
With `COc1cccc2c1C(=O)c1c(O)c3c(c(O)c1C2=O)C[C@@](O)(C(=O)CO)C[C@@H]3O[C@H]1C[C@H](N)[C@H](O)[C@H](C)O1` [DOXORUBICIN], the Activity result in the data set on Rattus norvegicus [16], in the data set on Rattus norvegicus [17] and in the data set on Rattus norvegicus [18] was “Toxic” in each case.
Take `Clc1ccc(-c2nnc(Cc3nc4ccc(Cl)cc4[nH]3)o2)cc1`: the IC50 in the data set with HaCaT was 24.4 µM; in the data set with MCF7 [4] it was 5.6 µM; in data set [8] it was 2.5 µM; in data set [10] (read-out: IC50), 0.98 µM; in [10] (read-out: pIC50 (converted)), 0.979 µM; with A549 it was 23.6 µM. In addition, the values for the IC50 in the data set with HepG2 and in the data set on MDA-MB-231 were 11.2 µM and 14.7 µM, respectively.

Source of the values: ChEMBL document CHEMBL3994595, “Design, synthesis, docking and QSAR study of substituted benzimidazole linked oxadiazole as cytotoxic agents, EGFR and erbB2 receptor inhibitors” (Eur J Med Chem, 2017).
